Reference: ChEMBL document CHEMBL1275432, “Daptomycin is effective in treatment of experimental endocarditis due to methicillin-resistant and glycopeptide-intermediate Staphylococcus aureus” (Antimicrob Agents Chemother, 2008)
≈ marks a conversion by molar mass, not a printed value. Calls of active or inactive are those of the source.

What was measured:
Staphylococcus aureus [1] = test: Antimicrobial activity against glycopeptide-intermediate Staphylococcus aureus ATCC 700788 by microdilution method; format: functional
Outline: (§1)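 Broth microdilution MIC and MBC per CLSI in cation-adjusted Mueller-Hinton broth. For daptomycin, the broth was adjusted to 50 µg/ml calcium. S. aureus ATCC 29213 was the control strain.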

Staphylococcus aureus [2] = test: Antimicrobial activity against methicillin-resistant Staphylococcus aureus by Etest; format: functional
Staphylococcus aureus [3] = test: Antimicrobial activity against methicillin-resistant Staphylococcus aureus after 72 hrs by Etest; format: functional
Staphylococcus aureus [4] = test: Bactericidal activity against methicillin-resistant Staphylococcus aureus 277 at 0.5 to 4 times MIC by time-kill experiment; format: functional, organism-based
Outline: (§2)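 Time-kill curves per CLSI, run in duplicate. Inoculum was 10^5 CFU/ml, with drug at 0.5–4× MIC. Viable counts were taken at 0, 4 and 24 h. Bactericidal was defined as a ≥3-log CFU reduction at 24 h versus the initial inoculum.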

Staphylococcus aureus [5] = test: Bactericidal activity against glycopeptide-intermediate Staphylococcus aureus ATCC 700788 at 0.5 to 4 times MIC by time-kill experiment; format: functional, organism-based; outline: as §2
[6] = Cmax in human serum at 6 mg/kg, iv administered every 24 hrs; format: ADME, organism-based; set-up: dose 6 mg/kg, route intravenous
[7] = Terminal half-life in human serum at 6 mg/kg, iv administered every 24 hrs; format: ADME, organism-based; set-up: dose 6 mg/kg, route intravenous
[8] = AUC in human serum at 6 mg/kg, iv administered every 24 hrs; format: ADME, organism-based; set-up: dose 6 mg/kg, route intravenous
[9] = Plasma protein binding in human serum at 6 mg/kg, iv administered every 24 hrs; format: ADME, organism-based; set-up: dose 6 mg/kg, route intravenous; conditions: read-out: PPB (converted)
[10] = Plasma protein binding in New Zealand White rabbit plasma at 6 mg/kg, iv administered every 24 hrs; format: ADME, organism-based, Oryctolagus cuniculus; set-up: dose 6 mg/kg, route intravenous; conditions: read-out: PPB (converted)
Staphylococcus aureus [11] = test: Antimicrobial activity against methicillin-resistant Staphylococcus aureus 277 by microdilution method; format: functional; outline: as §1
[12] = Cmin in New Zealand White rabbit infected with glycopeptide-intermediate Staphylococcus aureus after 24 hrs; format: ADME, organism-based, Oryctolagus cuniculus; conditions: in vivo, read-out: Cmin
Outline: (§3)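 Trough serum concentrations were taken in rabbits with catheter-induced aortic valve endocarditis. Infection was 1 ml i.v. via the marginal ear vein: 7 × 10^5 CFU/ml for MRSA or 8 × 10^5 CFU/ml for GISA. Human-simulating pump infusion started 18 h after infection and ran 48 h. Daptomycin was assayed by M. luteus bioassay, vancomycin by immunoturbidimetry.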

Staphylococcus aureus [13] = test: Bacteriostatic activity against methicillin-resistant Staphylococcus aureus 277 at 0.5 to 4 times MIC by time-kill experiment; format: functional, organism-based; outline: as §2
Staphylococcus aureus [14] = test: Bacteriostatic activity against glycopeptide-intermediate Staphylococcus aureus ATCC 700788 at 0.5 to 4 times MIC by time-kill experiment; format: functional, organism-based; outline: as §2
[15] = Terminal half-life in human serum at 1 g, iv administered every 12 hrs; format: ADME, organism-based
[16] = Terminal half-life in New Zealand White rabbit at 1 g, iv administered every 12 hrs; format: ADME, organism-based, Oryctolagus cuniculus; conditions: in vivo
Outline: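 The vancomycin line simulated 1 g i.v. q 12 h (30 mg/kg/day in 2 doses). The daptomycin line simulated 6 mg/kg q 24 h. Parameters came from an open 2-compartment model. Daptomycin was measured by disk-plate bioassay with Micrococcus luteus ATCC 9341 (sensitivity 0.5 µg/ml). Vancomycin was measured by latex-boosted immunoturbidimetry (LOD 0.8 µg/ml).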

[17] = Plasma protein binding in New Zealand White rabbit plasma at 1 g, iv administered every 12 hrs; format: ADME, organism-based, Oryctolagus cuniculus; conditions: read-out: PPB (converted)
[18] = Cmin in New Zealand White rabbit infected with methicillin-resistant Staphylococcus aureus after 24 hrs; format: ADME, organism-based, Oryctolagus cuniculus; conditions: in vivo, read-out: Cmin; outline: as §3

| Compound | MBC (Staphylococcus aureus [1]) | MIC (Staphylococcus aureus [1]) | MIC (Staphylococcus aureus [2]) | MIC (Staphylococcus aureus [3]) | Activity (Staphylococcus aureus [4]) | Activity (Staphylococcus aureus [5]) | Cmax [6] | half-life [7] | AUC at 24 h [8] | fraction unbound at 24 h [9] | fraction unbound at 24 h [10] | MIC (Staphylococcus aureus [11]) | concentration at 24 h [12] | Activity (Staphylococcus aureus [13]) | Activity (Staphylococcus aureus [14]) | half-life [15] | half-life [16] | fraction unbound at 12 h [17] | concentration at 24 h [18] |
| --- | --- | --- | --- | --- | --- | --- | --- | --- | --- | --- | --- | --- | --- | --- | --- | --- | --- | --- | --- |
| GENTAMICIN | 128 µg/mL | 0.25 µg/mL |  |  |  |  |  |  |  |  |  |  |  |  |  |  |  |  |  |
| CCCCCCCCCC(=O)N[C@@H](Cc1c[nH]c2ccccc12)C(=O)N[C@H](CC(N)=O)C(=O)N[C@@H](CC(=O)O)C(=O)N[C@@H]1C(=O)NCC(=O)N[C@@H](CCCN)C(=O)N[C@@H](CC(=O)O)C(=O)N[C@H](C)C(=O)N[C@@H](CC(=O)O)C(=O)NCC(=O)N[C@H](CO)C(=O)N[C@@H]([C@H](C)CC(=O)O)C(=O)N[C@@H](CC(=O)c2ccccc2N)C(=O)O[C@@H]1C | 1 µg/mL (≈ 0.617 µM) | 0.5 µg/mL (≈ 0.309 µM) | 0.12 µg/mL (≈ 0.074 µM) | 0.5 µg/mL (≈ 0.309 µM) | Active | Active | 86000 ng/mL | 9.5 h | 974 µg·h/mL | 0.08 | 0.1 | 0.12 µg/mL (≈ 0.074 µM) |  |  |  |  |  |  |  |
| CN[C@H](CC(C)C)C(=O)N[C@H]1C(=O)N[C@@H](CC(N)=O)C(=O)N[C@H]2C(=O)N[C@H]3C(=O)N[C@H](C(=O)N[C@H](C(=O)O)c4cc(O)cc(O)c4-c4cc3ccc4O)[C@H](O)c3ccc(c(Cl)c3)Oc3cc2cc(c3O[C@@H]2O[C@H](CO)[C@@H](O)[C@H](O)[C@H]2O[C@H]2C[C@](C)(N)[C@H](O)[C@H](C)O2)Oc2ccc(cc2Cl)[C@H]1O [VANCOMYCIN] |  |  |  | 8 µg/mL (≈ 5.52 µM) |  |  |  |  |  |  |  |  | 20000 ng/mL | Active | Active | 4.8 h | 1.3 h | 0.35 | 20000 ng/mL |
